One series relates to HT-29. The experiment in a line: Growth inhibition of human HT-29 cells incubated for 48 hrs by sulforhodamine B assay. The class given is functional. Particulars: HT-29, 48 h; for CC50: read-out: LC50 (the source's name). In short, it runs like this:
(§1)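 NCI-60 five-dose screen at 0.01, 0.1, 1, 10 and 100 µM, 48 h incubation, sulforhodamine B end point. GI50 (50% decrease in net growth), TGI (total growth inhibition) and LC50 (net 50% loss of initial cells) taken from log concentration versus % growth inhibition curves.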

Another series deals with NHDF. The experiment in a line: (§2) Growth inhibition of human NHDF after 72 hrs by CellTiter-Glo luminescent cell viability assay. The class given is cell-based. Particulars: nhdf, 72 h.
For the next series, the system named is Malme-3M. The series can be described thus: Growth inhibition of human MALME-3M cells incubated for 48 hrs by sulforhodamine B assay. The class given is functional. In short, it runs like this: as §1
Series [1] in a line: as §2. The class given is cell-based. Particulars: NHDF cells.

Usually GI50 stands for the concentration giving 50% growth inhibition. Higher therefore signals lower sensitivity of the cells. The TGI is the concentration giving total growth inhibition. In the series on HT-29, `C=C1CC[C@@H]2[C@](C)(COC(C)=O)[C@H](OC(C)=O)CC[C@@]2(C)[C@H]1CC(Nc1ccc(S(=O)(=O)Nc2ncccn2)cc1)C1=CCOC1=O` (stereo partly specified) gave a GI50 of 1030 nM and a TGI of 2790 nM. Further, the “growth inhibition (GI)” value with NHDF was “Non-Toxic”.

The LC50 is the concentration that kills 50% of the test population. Higher therefore signals lower toxicity. For `C=C1CC[C@@H]2[C@](C)(COC(C)=O)[C@H](OC(C)=O)CC[C@@]2(C)[C@H]1CC(Nc1ccc(S(=O)(=O)Nc2ccc(Cl)nn2)cc1)C1=CCOC1=O` (stereo partly specified), the GI50 was determined as 1180 nM in the series with HT-29 and 1720 nM in the series with Malme-3M. Also, the TGI in the series on HT-29 amounted to 2680 nM; in the series with Malme-3M it was 3900 nM. For the same compound, the CC50 in the series on Malme-3M (read-out: LC50 (the source's name)) was 8840 nM. Also, it took 1540 nM to inhibit growth in series [1] by half (GI50 at 72 h). In the series on NHDF, this compound had an LC50 of 3496.358 nM.

Regarding `C=C1CC[C@@H]2[C@](C)(COC(C)=O)[C@H](OC(C)=O)CC[C@@]2(C)[C@H]1CC(Nc1ccc(S(=O)(=O)Nc2nccc(C)n2)cc1)C1=CCOC1=O` (stereo partly specified), in the series on HT-29, the GI50 turned out to be 2020 nM, total growth inhibition (TGI) required 4240 nM and the CC50 came to 8930 nM.

For the compound `C=C1CC[C@@H]2[C@](C)(COC(C)=O)[C@H](OC(C)=O)CC[C@@]2(C)[C@H]1CC(Nc1ccc(S(=O)(=O)Nc2nccs2)cc1)C1=CCOC1=O` (stereo partly specified), in the series on HT-29, halving of growth (GI50) required 2170 nM, the TGI was determined as 4700 nM and the CC50 is 15800 nM.

Turning to `C=C1CC[C@@H]2[C@](C)(COC(C)=O)[C@H](OC(C)=O)CC[C@@]2(C)[C@H]1CC(Nc1ccc(S(=O)(=O)Nc2cc(C)on2)cc1)C1=CCOC1=O` (stereo partly specified), in the series on HT-29, halving of growth (GI50) required 1580 nM, net growth stopped (TGI) at 3090 nM and the CC50 is 6040 nM. In the series on Malme-3M, this compound returned a GI50 of 1890 nM and a TGI of 4000 nM.

The record behind these values is ChEMBL document CHEMBL4033712, “Synthesis and biological evaluation of new C-12(α/β)-(N-) sulfamoyl-phenylamino-14-deoxy-andrographolide derivatives as potent anti-cancer agents” (Bioorg Med Chem Lett, 2017).
